Here are results for one compound from ChEMBL document CHEMBL2176957, “Discovery of a novel noniminosugar acid α glucosidase chaperone series” (J Med Chem, 2012).

Each structure is given as a SMILES string. ≈ marks a conversion by molar mass, not a printed value. Calls of active or inactive are those of the source. No cut-off for these calls is given here.

In data set [1] the target is T1, Lysosomal alpha-glucosidase (Homo sapiens, UniProt P10253). As to the kind of experiment: Inhibition of human recombinant GAA assessed as hydrolysis of bovine liver glycogen by Amplex red oxidase assay. In outline: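 Recombinant human GAA hydrolysing bovine liver glycogen as the native substrate. Released glucose was detected with an Amplex Red glucose oxidase coupled reaction, read as fluorescence on a plate reader.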

For data set [2], the target named is T1, Lysosomal alpha-glucosidase. As to the kind of experiment: Inhibition of wild type recombinant GAA preincubated for 5 mins measured after 45 mins using red-shifted dye by fluorescence assay. Conditions: read-out: IC50.
The target is the same in data set [3]. As to the kind of experiment: Binding affinity at wild type recombinant GAA assessed as rise in melting temperature of protein using SYPRO Orange dye by fluorescence assay. The procedure, abridged:
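Thermal shift of recombinant wild-type GAA (1 μM) with SYPRO Orange (5×) in 50 mM citrate buffer pH 5.0 with 100 mM KCl, 10 mM NaCl, 1 mM MgCl2. Six-point compound series, 0.82–200 μM final, 2% DMSO, DMSO controls. Heated 20 to 95 °C at 4.8 °C/s; fluorescence ex 498/em 580 nm; Tm calculated from the melt curve.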

Data set [4] has the same target. Kind of data set: Increase in GAA activity in human F2845 cells incubated for 5 days followed by 18 to 40 hrs wash out by fluorescence assay relative to vehicle-treated control. Format: cell-based. The procedure, abridged:
(§1)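 Fibroblasts seeded at 5,000 cells/well and treated 5 days, with media and compound renewed on day 3. Assayed directly or after PBS wash and 18 h or 40 h in compound-free medium. Cells were incubated 2 h at 37 °C in pH 4.0 citrate/phosphate buffer with 3 mM 4-MUG and acarbose, then stopped at pH 10. Background subtracted, normalized to vehicle (100%); triplicate, mean ±SD.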

For data set [5] the target is unchanged. As to the kind of experiment: Increase in GAA activity in human F2845 cells incubated for 5 days by fluorescence assay relative to vehicle-treated control. Format: cell-based. In outline: as §1
Data set [6] shares this target. As to the kind of experiment: Increase in GAA activity in human wild type skin fibroblasts incubated for 5 days followed by 18 to 40 hrs wash out by fluorescence assay relative to vehicle-treated control. The procedure, abridged:
as §1

The nature of data set [7]: Cytotoxicity in human wild type skin fibroblasts at 10 to 20 uM after 6 days by confocal laser-scanning microscopic analysis. The conditions noted are these: skin fibroblast, 144 h. The procedure, abridged:
(§2)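 Primary wild-type dermal fibroblasts and patient-derived Pompe fibroblasts (passage 7) grown on chamber slides and exposed to compound for 5 or 6 days. Viability judged from the cultures examined by immunostaining and confocal microscopy.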

In data set [8] the target is T2, Lysosomal acid glucosylceramidase (Homo sapiens) (UniProt P04062).
T2 sequence (whole entry): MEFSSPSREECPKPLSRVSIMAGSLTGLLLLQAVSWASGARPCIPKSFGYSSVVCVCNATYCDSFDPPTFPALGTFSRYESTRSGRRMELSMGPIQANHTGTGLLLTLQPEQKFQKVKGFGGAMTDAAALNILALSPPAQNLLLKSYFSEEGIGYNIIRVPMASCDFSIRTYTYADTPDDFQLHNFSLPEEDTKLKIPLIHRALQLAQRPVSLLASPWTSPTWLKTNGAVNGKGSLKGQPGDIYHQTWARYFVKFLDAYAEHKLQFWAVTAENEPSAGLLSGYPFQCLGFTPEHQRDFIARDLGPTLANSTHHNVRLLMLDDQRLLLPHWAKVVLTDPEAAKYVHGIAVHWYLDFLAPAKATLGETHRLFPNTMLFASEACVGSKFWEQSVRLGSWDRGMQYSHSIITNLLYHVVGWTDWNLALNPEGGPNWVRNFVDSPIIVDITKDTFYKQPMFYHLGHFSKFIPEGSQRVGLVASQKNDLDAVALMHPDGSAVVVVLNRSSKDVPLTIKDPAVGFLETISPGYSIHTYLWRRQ
As to the kind of experiment: Inhibition of glucocerebrosidase.

Data set [9] can be described thus: Cytotoxicity in human wild type skin fibroblasts assessed as cell viability at 1 to 5 uM after 5 days by confocal laser-scanning microscopic analysis. Conditions: skin fibroblast, 120 h. In outline: as §2
Data set [10] deals with T1, Lysosomal alpha-glucosidase. Kind of data set: Increase in GAA activity in human wild type skin fibroblasts incubated for 5 days by fluorescence assay relative to vehicle-treated control. In outline: as §1
The subject of data set [11] is Caco-2. Kind of data set: Efflux ratio from basolateral to apical side to apical to basolateral side of human Caco2 cells. Format: ADME, cell-based. On the technique in general: Caco-2 monolayers are a common model of the intestinal barrier.
Data set [12] can be described thus: Aqueous solubility in PBS buffer.
Data set [13] deals with T1, Lysosomal alpha-glucosidase. Kind of data set: Binding affinity at wild type recombinant GAA assessed as thermostabilization of protein at 50 uM incubated at 66 degC for 60 mins. The procedure, abridged: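 GAA incubated at 66 °C for 60 min with compound at 50 μM, compared with room-temperature incubation. Residual enzymatic activity read out and expressed as the ratio of heated to room-temperature activity; DMSO controls run in duplicate.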

The nature of data set [14]: Cytotoxicity in human F2845 cells assessed as cell viability at 1 to 5 uM after 5 days confocal laser-scanning microscopic analysis. Format: cell-based. Conditions: f2845, 120 h. The procedure, abridged:
as §2

The target of data set [15] is T1, Lysosomal alpha-glucosidase. Kind of data set: Increase in translocation of GAA to lysosomes in human wild type skin fibroblasts at 1 to 5 uM after 5 days by confocal laser-scanning microscopic analysis. In outline: (§3)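 Wild-type primary dermal fibroblasts or Pompe patient fibroblasts (F3248, F0833, F2845; low passage) treated with compound for 5 or 6 days. Fixed in 3% paraformaldehyde, permeabilized with 0.1% Triton X-100, blocked, stained with mouse anti-GAA (Alexa-488) and goat anti-cathepsin D (Alexa-555), DAPI counterstain. Confocal images taken at fixed laser settings; percentage of cells with lysosomal GAA co-localization scored.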

Data set [16] concerns Liver. Kind of data set: Half life in mouse liver microsomes.
The target in data set [17] is T1, Lysosomal alpha-glucosidase. Kind of data set: Increase in translocation of GAA to lysosomes in human F2845 cells at 1 to 5 uM after 5 days by confocal laser-scanning microscopic analysis. Type of data set: cell-based. In outline:
as §3

Data set [18] has the same target. Kind of data set: Ratio of Kd for wild type recombinant NT-495 labelled GAA to IC50 for wild type recombinant GAA (unknown origin.
In data set [19] the test system is Caco-2. As to the kind of experiment: Permeability from basolateral to apical side of human Caco2 cells.
Data set [20] can be described thus: Cytotoxicity in human F2845 cells at 10 to 20 uM after 6 days by confocal laser-scanning microscopic analysis. Type of data set: cell-based. Conditions: f2845, 144 h. In outline: as §2
Data set [21] in a line: Inhibition of alpha-galactosidase.
Data set [22] relates to Caco-2. As to the kind of experiment: Permeability from apical to basolateral side of human Caco2 cells.
Data set [23] addresses T1, Lysosomal alpha-glucosidase. As to the kind of experiment: Inhibition of wild type recombinant GAA preincubated for 5 mins measured after 45 mins using blue-shifted dye by fluorescence assay. The conditions noted are these: read-out: IC50.

For the compound `CC(=O)c1ccc(N2CCN(S(=O)(=O)c3ccc4c(c3)CC(=O)N4)CC2)cc1`, the INH in [1] was determined as 330 nM. Further, the figures for the concentration for half-maximal inhibition (IC50) in [2] and in [23] were 940 nM and 750 nM, respectively. For the same compound, the result in data set [3], in data set [4], in data set [5], in data set [6], in data set [10] and in [13] was Active. For the same compound, the Activity entry is on record as “Toxic” in [7], “Non-toxic” in data set [9], “Non-toxic” in data set [14] and “Toxic” in [20]. The inhibition result in data set [8] and in data set [21] was “Active” each time. Besides, the Ratio worked out at 1.9 in data set [11] and 20 in data set [18]. Further, the solubility (usually the dissolved amount per volume that the medium holds) in data set [12] came to 7.9 µM (≈ 3.16 µg/mL). For the same compound, the result in [15] and in data set [17] was inactive. The t1/2 in data set [16] is recorded as greater than 60 min. Besides, the Papp (commonly a coefficient for how fast a substance crosses the barrier) in [19] came out at 27.1 ×10⁻⁶ cm/s; in data set [22], 14.6 ×10⁻⁶ cm/s.
